Measured values from ChEMBL document CHEMBL4513216, “Probing the Open Global Health Chemical Diversity Library for Multistage-Active Starting Points for Next-Generation Antimalarials” (ACS Infect Dis, 2020).

Test: Toxicity liver stage against HepG2, at 10uM
Type: cell-based
Design: test concentration 10 uM, cell line HepG2-A16-CD81EGFP
Details: human, HepG2-A16-CD81EGFP cells; read-out: INHIBITION
Method in brief: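 Uninfected HepG2-A16-CD81EGFP cells, 3 × 10^3 per well, 1536-well, plated on prespotted compound at 10 μM final, parasite-free screening media added to match infected plates; puromycin 10 μM positive, DMSO 0.5% negative; run in parallel with 48 h PbLuc assay at 37 °C, 5% CO2; viability by CellTiter-Glo luminescence, normalized to controls.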

SMILES | cytotoxicity at 10 µM [%]
COCCCNS(=O)(=O)c1cc(C)sc1C | -11.6
O=C(NC1CC1)[C@@H]1CCO[C@@H]2CCN(CC3CCC3)C[C@H]21 | -111
CC(NC(=O)NCCc1cnn(C)c1)c1ccc(Cl)s1 (stereo unspecified) | -2.47
CC(C)n1c(=O)[nH]c2cn(-c3ccc(Br)cc3)c(=O)n21 | 0.843
O=C(c1ccccc1)N1CCCn2c(CN3CCCCC3)nnc2C1 | -65.5
CCCn1nnnc1CSc1nccn1Cc1ccccn1 | 6.24
CCc1nc(CN(C)C(=O)c2cc(NC(C)=O)ccc2Cl)no1 | -1.71
Cc1ccccc1C(=O)N1CCC2(CCC(C(=O)NCC3CC3)O2)CC1 (stereo unspecified) | -3.28
Cc1csc(CNC(=O)N(C)Cc2cnn(C)c2)n1 | -1.57
Cc1cc(N2CCOC(C(F)(F)F)C2)nc(-c2ccccc2)n1 (stereo unspecified) | -1.23
O=C1Nc2ccccc2CC12CCCN2Cc1ccccn1 (stereo unspecified) | -17.1
O=C(c1cscn1)N1CCc2c(COCC3CC3)cncc2C1 | -105
Cc1cnn(CCCN2C(=O)CCc3ccccc32)c1 | 1.39
Cn1cc(C(=O)N2CCCC(C(=O)CCc3ccccc3)C2)cn1 (stereo unspecified) | -5.16
CCNC(=O)NC1CN(Cc2ccncc2Cl)C[C@@H]1OC (stereo partly specified) | 1.85
O=C(c1sccc1C1CC1)N1CCCN(c2cccnn2)CC1 | -8.67
Cc1nccn1-c1ccc(C(C)NCCC(C)C)cc1 (stereo unspecified) | 15.9
CCN1CC(COC(=O)c2ccccc2Cl)CC1=O (stereo unspecified) | -1.54
Cc1ccc(O)c(CN(CCCn2ccnc2)Cc2ccc(C)s2)c1 | -25.8
Cc1ccoc1C(=O)N1CCCN(Cc2cnn(C)c2)CC1 | -11.1
COc1ccc(C(C(=O)O)N(C)Cc2c(C)nn(C)c2C)c(C)c1 (stereo unspecified) | 7.47
O=C(NC1CC1)N1CCc2ncc(CN3CCOCC3)n2CC1 | -76.5
CC(C)CCN1CCN(C(=O)c2cccnc2-n2cncn2)CC1 | 6.37

SMILES | cytotoxicity at 10 µM [%]
Cc1nn(CCC(=O)N(C)Cc2c(Cl)cnn2C)cc1Br | 1.29
CNC(=O)CN1CCOCC2(CCCN(CCc3ccccc3)C2)C1 (stereo unspecified) | 0.0221
O=C([C@@H]1COC[C@H]2CN(C3CCOCC3)C[C@H]21)N1CCCO1 | -3.2
CC(C)N(C)S(=O)(=O)N(C)Cc1ccc2c(c1)OCO2 | -0.0868
Cn1ccc(C(=O)N2CCN(c3ncccn3)CC2)cc1=O | -11.6
Cc1cccc(CN2CC[C@@H]3O[C@@H](C(=O)N4CCN(C)CC4)C[C@@H]32)c1 | 8.01
Cc1cc(C2CCCN(C(=O)c3cnn(C)c3)C2)ccn1 (stereo unspecified) | -2.83
CCN(CC)C(=O)CC[C@@H]1CNC(=O)[C@@H]2C[C@H](NC(=O)C3CC3)CN12 | 5.76
CCC(CC)CN1CCN(CC(=O)Nc2ccc3nsnc3c2)CC1 | -13.8
CC(O)CN1CCN(Cc2csc(-c3cnn(C)c3)n2)CC1 (stereo unspecified) | -4.1
CN1CCOC(C(=O)Nc2ccc3c(c2)nc(C(C)(C)C)n3C)C1 (stereo unspecified) | -1.8
Cc1cc2occ(CC(=O)N3CCC4(CCCN(C)C4=O)C3)c2cc1Cl (stereo unspecified) | -4.03
COc1ccc(CCN2CCCC2Cn2nc(C)nc2C)cc1 (stereo unspecified) | -7.16
COc1cccc2c1OCC(NCc1cnn(-c3ccccc3)c1)C2 (stereo unspecified) | -0.517
O=C1CCC2(CCCN(C(=O)Cc3ccccc3)C2)N1 (stereo unspecified) | 8.18
NC(=O)c1ccc2c(c1)nc1n2CCN(Cc2ccccc2)C1 | -8.8
OC(CN1CCC(c2ccn[nH]2)CC1)c1cccc(C(F)(F)F)c1 (stereo unspecified) | -12.1
COc1ccc(CN2CCN(Cc3nccn3C)C(C)C2)cc1F (stereo unspecified) | 2.42
CN1CCN(C(=O)c2cccn2C)Cc2cccnc21 | 5.73
CC(C)c1nc(CN(C)C2CCN(CC(F)(F)F)C2)no1 (stereo unspecified) | -15.8
FC(F)(F)c1cccc(-c2c[nH]c(C3CCCN3)n2)c1 (stereo unspecified) | -3.25
F[C@@H]1CN(CC2CC2)C[C@@H]1OCc1nc2cnccc2[nH]1 | 8.42
CN(C)c1ncccc1CNS(=O)(=O)c1ccccc1Cl | -15.3

SMILES | cytotoxicity at 10 µM [%]
COCCn1ccnc1C1CCCN(C(=O)CSCC2CC2)C1 (stereo unspecified) | -14.6
Cc1cccc2[nH]cc(CC(=O)N3CCC(Nc4cccnn4)CC3)c12 | -8.45
c1c[nH]c(-c2cn(CCSc3cnn[nH]3)nn2)n1 | -47.5
Cc1nc2c(c(N3C[C@@H](C)[C@@](C)(O)C3)n1)CCC2 | 9.74
O=S(=O)(c1ccccc1)N1CCC[C@]2(C[C@H](OCC3CC3)CO2)C1 | -75.9
CC(=O)c1cc(CC(=O)NCc2cccc(F)c2F)cs1 | 2.95
Cn1cc(CN2C[C@@H]3COC[C@]3(CNC(=O)c3ccccc3)C2)cn1 | -4.02
Cc1c(C(=O)NC2=NCCS2)cnn1-c1ccc(Br)cc1 | -0.647
Cc1sc2c(C3CCCNC3)nc(Nc3cccc(F)c3)n2c1C (stereo unspecified) | 1.24
Cc1ccc(CNC(=O)N2CCOCC2C2CC2)cc1F (stereo unspecified) | 10.4
Cc1c(Br)cccc1S(=O)(=O)NCc1ccnn1C | 43
CN(C)C(CNC(=O)N(Cc1ccco1)C1CC1)c1cccs1 (stereo unspecified) | 3.06
CN1CC[C@]2(CN(CC3CCOC3)C[C@H]2c2ccccc2)C1=O (stereo partly specified) | 0.619
O=C(CNc1cc2c(cc1Cl)OCCCO2)NCc1ccc(F)cc1 | 0.854
CC(C)Cc1nc(OCC(=O)O)c(C#N)c2c1CCC2 | -5.93
Cc1ccc(-c2cc(-c3c(C)nn(CCO)c3C)c(C#N)c(N)n2)cc1 | 15
COc1cc(C2SCC(=O)Nc3[nH]ncc32)cc2c1OCO2 (stereo unspecified) | 5.28
O=C(c1ccc[nH]1)N1CCCC2(CCN(c3ccsc3)C2=O)C1 (stereo unspecified) | -0.449
CC(=O)c1c(F)cccc1NC1CCN(C(=O)CC(C)C)CC1 | 22.6
CC(Cn1ccnc1)NCc1n[nH]c2c1CCC2 (stereo unspecified) | 6.07
Cc1cc(=O)[nH]c(=O)n1COCCOCc1ccccc1 | 3.36
CC(=O)Nc1nc(C(=O)NC(C)c2ccncc2)cs1 (stereo unspecified) | -6.5
Cc1ccc(NC(=O)NC(C)c2nc[nH]n2)cc1 (stereo unspecified) | -0.665

SMILES | cytotoxicity at 10 µM [%]
COCCC(=O)N1CC2(CCN(Cc3ccncc3)CC2)C1 | -66.6
CCOc1ncccc1C(=O)N1CCCC(c2nncn2C)C1 (stereo unspecified) | -8.47
O=C(c1ccnnc1)N1C[C@H]2CCC[C@@]2(COCC2CCOCC2)C1 | -3.04
CC(C)c1nn(CC(=O)N2CCCC2)c(=O)c2c1cnn2C(C)(C)C | 1.12
OC1CCN(Cc2ccnc(-c3cccnc3)n2)CC1 | -20.7
CCC(NC(=O)CS(=O)(=O)C1CCCC1)c1cc(F)ccc1F (stereo unspecified) | 0.217
Fc1cccc2c1CCC2NCc1ccc(N2CCOCC2)cc1 (stereo unspecified) | -14.7
Cc1cccc(-c2cc(-c3c(C)nn(CCO)c3C)c(C#N)c(N)n2)c1 | 20.2
O=C(Nc1ccnc(OC2CCOC2)c1)c1cc(F)ccc1F (stereo unspecified) | 5.87
Cc1cnc2[nH]c(C(F)(F)F)c(CN3CCCC(CO)C3)c2c1 (stereo unspecified) | 8.48
CCc1ccc(C(C)NCc2nccn2Cc2ccccc2)o1 (stereo unspecified) | -1.2
O=C(c1cc(C2CC2)on1)N1C[C@@H]2COC[C@]2(COc2cccnc2)C1 | -89.7
c1cnn(CC2CN(Cc3nc(-c4ccsc4)no3)CCO2)c1 (stereo unspecified) | -8.06
O=C(N[C@@H]1CN(c2ncccn2)C[C@@H]2CCCO[C@@H]21)c1cccnc1 | 11.4
CCCNC(=O)CNC(=O)CCc1ccccc1Br | 12.3
CSC(C)(C)CNC(=O)NC1CCN(CC=C(C)C)CC1 | -6.45
COc1ccc2c(=O)ccn(CC(=O)O)c2c1 | 10.2
Cc1cccc(C)c1OCC(O)CNCc1c(C)nn(C)c1N(C)C (stereo unspecified) | -1.47
CCCn1ccnc1CN1C[C@@H](NC(C)=O)[C@H](c2ccc(OC)cc2)C1 | 0.344
COc1cc(N2CC[C@H](O)[C@@H]2Cc2ccccc2)ncn1 | -75
CC(C)c1noc(CN(C)C(c2ccc(F)cc2)c2cccnc2)n1 (stereo unspecified) | 5.66
CC(=O)c1c(C)nn(S(=O)(=O)c2ccccc2)c1C | -0.305
CN(C)CCn1c2c(ccc1=O)CCN(Cc1ccncc1)CC2 | 3.97

SMILES | cytotoxicity at 10 µM [%]
Cc1cc(NC(=O)CN2CCCC2c2c(C)nn(C)c2Cl)on1 (stereo unspecified) | -0.945
O=C1CC2(CCN(CCCF)CC2)CN1Cc1cc(F)cc(F)c1 | 16.3
Cc1ccc(C)c(CS(=O)(=O)CC(=O)Nc2ccc(F)cc2F)c1 | 3.28
Cc1ccc(C(=O)NCc2cccnc2-n2cncn2)cc1S(C)(=O)=O | 4.5
CN(Cc1cccs1)Cc1nnsc1Cl | -5.65
CCC1(CO)CCCN(c2ncccc2C#N)C1 (stereo unspecified) | -9.06
NC(=O)CCn1ccc(NCc2cc(F)ccc2Br)n1 | -1.91
CCC(C)NC(=O)CCc1ccc(OCC(F)(F)F)c(OC)c1 (stereo unspecified) | -3.27
Cc1nc(C)n(CC2CN(Cc3cccc4ccccc34)CCO2)n1 (stereo unspecified) | -2.64
O=C(NCc1nncn1C1CC1)c1cccnc1Oc1ccccc1 | 1.57
Cc1ncsc1C(=O)NC1CCN(CC(N)=O)CC1 | -3.54
CC(C)COC1CCN(C(=O)c2cc3ccccc3c(=O)[nH]2)CC1 | 9.05
CC(C)c1noc(C(C)N2CCN(Cc3noc(C4CC4)n3)CC2)n1 (stereo unspecified) | 3.01
Cc1cc(C(F)(F)F)nc(CNc2cc(C)nc3cc(C)nn23)n1 | 9.29
CC(Cc1ccco1)NC(=O)Nc1ccc(S(C)(=O)=O)nc1 (stereo unspecified) | 3.95
OC1CCCN(Cc2cn(CC3CCN(C4CCSCC4)CC3)nn2)C1 (stereo unspecified) | -61
CCN(CC)CCNC(=O)C(C)OCC(F)(F)F (stereo unspecified) | 4.23
Cc1nn(C)c(C)c1OCC(=O)NCC(O)c1ccsc1 (stereo unspecified) | 2.27
c1cnn(CCCO[C@@H]2CC[C@H]3[C@H]2OCCN3CC2CC2)c1 | 5.93
